KCNQ1 pot: human KCNQ1 channel potentiation or activation | P51787 | CHO-K1 KCNQ1, thallium flux FluxOR fluorescence; active compounds read high | B-score at 10 µM | hit rate 0.35% among 310,000;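 active means fluorescence ratio B-score, a plate-corrected score, at least three library SD, with initial intensity B-score within 5 SD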
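Doses: Single concentration per compound, DMSO matched to controls | Test system: KCNQ1-transfected CHO-K1 cells | Timing: 90 min dye loading and 20 min compound exposure, both at room temperature | Measured by: Kinetic FluxOR thallium fluorescence, 10-s 1-Hz baseline, 110-s post-stimulus read | Medium: Assay buffer with matched DMSO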
Kir21 block: Kir2.1 (mouse) channel inhibition; AID 1672; P35561; hit rate 0.85% among 310,000; B-score at 10 µM; HEK293-Kir2.1, FluxOR thallium flux fluorescence; active compounds read low;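 active means fluorescence ratio B-score at or below minus 3 SD of library scores, with starting-brightness B-score within 2 SD, cut at about -4.2 in these data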;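 further: channel flux triggered by added potassium and thallium sulfate stimulus; B-score of peak minus minimum fluorescence over baseline after thallium stimulus; more negative B-score means stronger Kir2.1 block with less thallium influx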
KCNK3 block: human KCNK3 channel inhibition, primary screen; hit rate 0.84% among 340,000; B-score at 10 µM; CHO-KCNK3 thallium flux, FluxOR fluorescence; active compounds read low; O14649;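 active means B-score under library mean minus 4 SD, starting fluorescence ratio at most library mean plus 5 SD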;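 further: more negative B-score means stronger inhibition of thallium flux through KCNK3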
Target sequence (O14649 whole entry, looked up): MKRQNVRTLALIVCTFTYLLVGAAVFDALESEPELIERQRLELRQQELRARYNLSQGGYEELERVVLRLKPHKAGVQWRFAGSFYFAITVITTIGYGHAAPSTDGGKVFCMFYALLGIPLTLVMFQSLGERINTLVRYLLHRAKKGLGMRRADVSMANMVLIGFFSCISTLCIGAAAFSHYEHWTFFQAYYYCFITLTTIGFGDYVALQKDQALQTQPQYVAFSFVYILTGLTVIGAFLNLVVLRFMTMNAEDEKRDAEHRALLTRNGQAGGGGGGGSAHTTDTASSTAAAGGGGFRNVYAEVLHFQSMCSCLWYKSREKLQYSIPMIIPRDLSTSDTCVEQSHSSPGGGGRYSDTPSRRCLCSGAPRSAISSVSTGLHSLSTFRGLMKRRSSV
KCNQ1 inh: human KCNQ1 channel inhibition; CHO-K1 KCNQ1, FluxOR thallium flux fluorescence; active compounds read high; hit rate 1.3% among 310,000; B-score at 10 µM; AID 2642;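 active means compounds whose thallium flux B-score, printed positive for inhibition, exceeds three library SD while starting fluorescence stays within three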;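 further: channel opened by potassium depolarization with thallium stimulus after 20 min compound exposure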
hERG protect: shields human hERG channel from block by proarrhythmic agents. Q12809. CHO-hERG, FluxOR thallium flux, dofetilide IC70 present. activation (rescue from dofetilide block), less the hit threshold, % at 10 µM. hit rate 0.51% among 310,000. AID 1511;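 active means activation above the mean of controls blocked by dofetilide plus 5 SD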;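 further: thallium influx through hERG after potassium depolarization seen as dye fluorescence rise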
KCNK9 block: blocks the human KCNK9 two-pore domain potassium channel. Q9NPC2. HEK293 KCNK9, FluxOR thallium flux fluorescence; active compounds read low. B-score at 10 µM. hit rate 1.2% among 310,000. AID 488922;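 active means ratio B-score over 3 SD below the library mean, with starting fluorescence within 5 SD of its mean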;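 further: negative B-score means less thallium flux so channel inhibition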
Target sequence (Q9NPC2 whole entry, looked up, the tested form may be a part): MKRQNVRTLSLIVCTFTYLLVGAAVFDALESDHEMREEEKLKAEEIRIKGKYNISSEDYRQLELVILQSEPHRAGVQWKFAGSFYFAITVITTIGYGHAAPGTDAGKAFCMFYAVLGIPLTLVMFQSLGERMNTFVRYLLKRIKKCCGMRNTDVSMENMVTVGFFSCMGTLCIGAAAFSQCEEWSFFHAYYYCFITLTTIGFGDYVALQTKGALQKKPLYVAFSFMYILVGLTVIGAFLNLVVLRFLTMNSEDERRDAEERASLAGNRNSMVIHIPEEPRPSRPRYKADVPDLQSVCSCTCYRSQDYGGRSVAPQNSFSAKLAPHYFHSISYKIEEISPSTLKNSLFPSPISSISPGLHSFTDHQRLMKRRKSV
KCNK3 inh conf: human KCNK3 channel inhibition, confirmation assay. ratio percent of control, % at 10 µM. CHO-KCNK3 thallium flux, FluxOR fluorescence; 0% buffer, 100% carvedilol maximal block. hit rate 99% among 2,400. shares compounds with KCNK3 block;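 active means ratio percent of control, averaged over triplicates, above buffer control mean plus 5 SD, cut at about 64% in these data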;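 further: ratio is the fluorescence rise from min to max over baseline after thallium stimulus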
KCNK3 noninduced: counter-screen for KCNK3 inhibitors: effect in non-induced cells | thallium flux ratio (lower = more inhibition) at 10 µM | hit rate 40% among 2,400 | AID 651747 | non-induced KCNK3 parental cells, FluxOR thallium flux; active compounds read low | shares compounds with KCNK3 block;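 active means thallium flux ratio, averaged over three wells, more than 5 SD below the buffer control mean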;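 further: host cells are CHO cells without KCNK3 induction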
Large screens that a line does not name were inactive (follow-up assays come after a bar, where shown). In the library only some 3.7% were active in any assay of this set; here they are far more common.

O=C1NN(c2ccccc2)C(=O)/C1=C\c1cccc(OC(=O)c2cccs2)c1	none
CCN1C=C(Cc2ccc(F)cc2)C2=C(C1)C(c1ccc(F)cc1)C(C#N)=C(N)O2 (centres undefined)	KCNK3 block -9.72 | KCNK3 inh conf 110.3 | KCNK3 noninduced inactive
Cc1ccc(S(=O)(=O)N2CCOCC2)cc1NC(=O)COC(=O)CNC(=O)c1ccc(Cl)cc1Cl	KCNK3 block -10.5 | KCNK3 inh conf 87.3 | KCNK3 noninduced inactive
CN1CCN(c2ccc(C(F)(F)F)cc2NC(=O)c2ccco2)CC1	none
CCn1ncc(Br)c1C(=O)Nc1ccccc1C(=O)OC	none
COc1ccc2ccccc2c1CN1CCN(C(=O)c2ccco2)CC1	KCNK3 block -11 | KCNK3 inh conf 90.3 | KCNK3 noninduced inactive
Fc1ccc(C(c2nnnn2Cc2cccs2)N2CCN(c3ccccc3)CC2)cc1 (centres undefined)	KCNK3 block -10, KCNK9 block -7.4 | KCNK3 inh conf 102 | KCNK3 noninduced inactive
C#CCN(C(=O)c1ccc(OC2CCN(Cc3ccccn3)CC2)cc1)C1CCCCC1	none
O=C(c1cc(COc2ccc(F)cc2Cl)on1)N1CCc2sccc2C1	none
Fc1ccccc1Cc1noc(CN2CCN(Cc3ccc4c(c3)OCO4)CC2)n1	none
COc1ccc(C(=O)C2CCCN(C(=O)c3ccccc3C(C)=O)C2)cc1F (centres undefined)	none
CCC(=O)Nc1ccccc1C(=O)OCc1ccc(C(=O)c2ccccc2)cc1	KCNK3 block -9.3 | KCNK3 inh conf 98 | KCNK3 noninduced inactive
O=C(NCc1ccc(F)cc1)C(c1cccnc1)N(C(=O)c1csnn1)c1ccccc1 (centres undefined)	none
COc1ccccc1/C=N/NC(=O)c1cc2c(ccc3ccccc32)o1	KCNK3 block -12.2 | KCNK3 inh conf 85.3 | KCNK3 noninduced inactive
COc1ccc(/C=N/NC(=O)CC#N)cc1Oc1nc(Cl)ncc1F	none
O=C(NNC(=O)c1cccnc1)Nc1ccc([N+](=O)[O-])cc1	none
COc1ccc(S(=O)(=O)N2CCN(C(=O)CCNC(=O)c3ccccc3Cl)CC2)cc1	none (no result: KCNQ1 pot, Kir21 block, KCNQ1 inh, hERG protect, KCNK9 block)
COc1ccc(Sc2ccc(NC(=O)c3ccccc3Cl)cc2C#N)cc1	KCNK3 block -12 | KCNK3 inh conf 106 | KCNK3 noninduced 0.15
OC(CNCc1ccco1)COc1ccccc1 (centres undefined)	none
Cc1ccc(-n2nnnc2/C=C\Nc2cc(C)on2)cc1	none
O=C(NC1CC1)c1cccc(NC(=O)c2cn3ccccc3n2)c1	KCNK3 block -12 (no result: KCNQ1 pot, Kir21 block, KCNQ1 inh, hERG protect, KCNK9 block) | KCNK3 inh conf 60 | KCNK3 noninduced inactive
COc1ccc(NC(=O)COC(=O)c2c3c(nc4ccccc24)CCCC3)cc1Cl	KCNK3 block -9.1, KCNK9 block -9.7 | KCNK3 inh conf 120 | KCNK3 noninduced 0.15
COC(=O)COc1ccc(S(=O)(=O)Nc2ccc3c(c2)OCO3)cc1Cl	KCNK3 block -9.7 | KCNK3 inh conf 98 | KCNK3 noninduced inactive
Cc1c(Nc2cc(Cl)c3nonc3c2[N+](=O)[O-])c(=O)n(-c2ccccc2)n1C	KCNK3 block -18 (no result: KCNQ1 pot, Kir21 block, KCNQ1 inh, hERG protect, KCNK9 block) | KCNK3 inh conf 145 | KCNK3 noninduced 0.096
CC1CCN(c2ccccc2NC(=O)c2cc3ccccc3o2)CC1	KCNK3 block -9.7 | KCNK3 inh conf 106 | KCNK3 noninduced inactive
CC(Oc1cccc(Cl)c1)C(=O)Nc1cc(S(=O)(=O)N2CCOCC2)ccc1N1CCCC1 (centres undefined)	none
CCOC(=O)c1cc2sccc2n1CC(=O)c1ccc2c(c1)OCCO2	KCNK3 block -9.5 | KCNK3 inh conf 89 | KCNK3 noninduced inactive
CCC1CCC2(CC1)NC(=O)N(CC(=O)NCc1ccccc1Cl)C2=O (centres undefined)	none (no result: KCNQ1 pot, Kir21 block, KCNQ1 inh, hERG protect, KCNK9 block)
CN(C)CCNC(=O)c1onc(CSc2ccc(F)cc2)c1C(=O)NCCN(C)C	none
COC(=O)C1=C(C)N=C2SC(C)C(=O)N2C1c1ccc(C(=O)OC)cc1 (centres undefined)	KCNK3 block -8.7 | KCNK3 inh conf 106 | KCNK3 noninduced inactive
Cc1ccccc1CSc1nnc(-c2cnccn2)n1C	none
Cc1onc(-c2ccccc2)c1C(=O)N(Cc1ccco1)Cc1cccs1	none
Fc1ccccc1OCCSc1nnnn1-c1ccccc1	none
O=[N+]([O-])c1ccccc1S(=O)(=O)N1CCN(S(=O)(=O)c2ccc3c(c2)OCCO3)CC1	none (no result: KCNQ1 pot, Kir21 block, KCNQ1 inh, hERG protect, KCNK9 block)
CCOc1ccccc1NC(=S)NC(=O)CCCOc1ccc(Cl)cc1Cl	KCNK3 block -11 | KCNK3 inh conf 109 | KCNK3 noninduced inactive
O=C(Cn1c(CO)nc2ccccc21)Nc1cc(C(F)(F)F)ccc1N1CCOCC1	KCNK3 block -10 | KCNK3 inh conf 66 | KCNK3 noninduced inactive
Cc1cc(NC(=O)COc2ccc3ccccc3c2Br)no1	none (no result: KCNQ1 pot, Kir21 block, KCNQ1 inh, hERG protect, KCNK9 block)
O=C(NNc1c2ccccc2nc2ccccc12)c1ccccc1O	none
CCc1nc(SCC(=O)Nc2cc(C)on2)c2c(=O)n(C)c(=O)n(C)c2n1	none
CSc1ncccc1C(=O)NCc1nnc2ccccn12	none (no result: KCNQ1 pot, Kir21 block, KCNQ1 inh, hERG protect, KCNK9 block)
FC(F)(F)c1cnc(COc2ccc(Cl)cc2Cl)c(Cl)c1	KCNK3 block -9.7 | KCNK3 inh conf 102 | KCNK3 noninduced inactive
CN(C)S(=O)(=O)c1cccc(NC(=O)COc2ccccc2C(=O)NCc2ccccc2)c1	KCNK3 block -12.2 (no result: KCNQ1 pot, Kir21 block, KCNQ1 inh, hERG protect, KCNK9 block) | KCNK3 inh conf 119.0 | KCNK3 noninduced 0.156
O=C(Nc1cccc(NC(=O)c2ccccc2Cl)c1)c1ccc(F)cc1	KCNK3 block -9.33 | KCNK3 inh conf 95.3 | KCNK3 noninduced inactive
COc1ccc(S(=O)(=O)N2CCCOC2CNC(=O)C(=O)NCc2cccnc2)cc1 (centres undefined)	none
CC(Nc1nc(-c2cccnc2)nc2ccccc12)c1ccc(F)cc1 (centres undefined)	KCNK3 block -17, KCNQ1 inh 8, KCNK9 block -7.9 | KCNK3 inh conf 125 | KCNK3 noninduced inactive
COC(=O)C1=C(C)N(C2CCCCC2)C(=O)/C1=C\c1cccs1	KCNK3 block -9.8 | KCNK3 inh conf 98.0 | KCNK3 noninduced 0.139
COc1ccc(N2CCN(S(=O)(=O)c3cc4c(cc3C)N(C(C)=O)CCO4)CC2)cc1	none
Cc1ccccc1OCC(=O)NC(=S)Nc1ccc2c3c(cccc13)CC2	none

High-throughput results from PubChem.
